Data taken from ChEMBL document CHEMBL2086260, “Cytotoxic prenylated acetophenone dimers from Acronychia pedunculata” (J Nat Prod, 2012).

How the values were obtained:
[1] = tested on: DU-145; test: Cytotoxicity against human DU145 cells after 48 hrs by […]; type: functional, cell-based; conditions: for IC50: DU-145, 48 h
Summary of the method: (§1)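 Cells from ATCC, grown in RPMI 1640 with 10% heat-inactivated FBS and 1% penicillin/streptomycin. Seeded at 5000 cells/well and incubated overnight, then exposed to graded compound concentrations or DMSO vehicle for 48 h. Viability was read by MTS reagent absorbance at 490 nm and normalized to vehicle. Each experiment was run in triplicate or quadruplicate; values are means ± SD.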

[2] = tested on: A2058; test: Cytotoxicity against human A2058 cells after 48 hrs by […]; type: functional, cell-based; conditions: for IC50: A2058, 48 h; summary of the method: as §1
[3] = tested on: NHDF; test: Cytotoxicity against human NHDF cells after 48 hrs by […]; type: cell-based; conditions: for IC50: Homo sapiens, NHDF; for inhibition (INH): human, nhdf
Summary of the method: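 Normal human dermal fibroblasts were grown in DMEM with 10% FBS. Seeded at 5000 cells/well and incubated overnight, then exposed to compounds or DMSO vehicle for 48 h. Viability was read by MTS absorbance at 490 nm and normalized to vehicle. Each experiment was run in triplicate or quadruplicate.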

| SMILES | IC50 [1] | IC50 [2] | inhibition [1] | inhibition [2] | IC50 [3] | inhibition (INH) [3] |
| --- | --- | --- | --- | --- | --- | --- |
| CNC(=O)c1cc(Oc2ccc(NC(=O)Nc3ccc(Cl)c(C(F)(F)F)c3)cc2)ccn1 [SORAFENIB] | 5.1 µM | 3.8 µM |  |  |  |  |
| COc1c(CC=C(C)C)c(O)c(C(CC(C)C)c2c(O)c(C(C)=O)c(O)c3c2OC(C(C)(C)O)C3)c(O)c1C(C)=O (stereo not given) [ACROFOLIONE A] | > 5 µM | 4.2 µM | Dose-dependent effect | Dose-dependent effect | > 5 µM | Dose-dependent effect |
| COc1c(CC=C(C)C)c(O)c([C@H](CC(C)C)c2c(O)c(CC=C(C)C)c(O)c(C(C)=O)c2O)c(O)c1C(C)=O [ACROVESTONE] | 0.93 µM | 0.38 µM | Dose-dependent effect | Dose-dependent effect | > 5 µM | Dose-dependent effect |
| C=C(C)C(O)Cc1c(O)c(C(C)=O)c(O)c(C(CC(C)C)c2c(O)c(CC=C(C)C)c(OC)c(C(C)=O)c2O)c1O (stereo not given) [ACROVESTENOL] | 2.7 µM | 2.8 µM | Dose-dependent effect | Dose-dependent effect | > 5 µM | Dose-dependent effect |
